Experiment [1] deals with T1, Estrogen receptor (Mus musculus) (UniProt O08537+P19785). Put plainly: Percent inhibition of estrone-stimulated uterotrophic effect in mice at 10 ug dose. Type of experiment: functional. In a few lines: (§1)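 Antiuterotrophic test in immature female NMRI mice (20 days old). Estrone 0.4 μg was co-injected with the compound in olive oil, sc daily for three days. Uterine dry weight per body weight was read 24 h after the last dose. Inhibition (%) = 100 − [(W_S,T − W_V)/(W_S − W_V) × 100], where W_V is the vehicle control.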
T1 sequence (O08537 whole entry, looked up): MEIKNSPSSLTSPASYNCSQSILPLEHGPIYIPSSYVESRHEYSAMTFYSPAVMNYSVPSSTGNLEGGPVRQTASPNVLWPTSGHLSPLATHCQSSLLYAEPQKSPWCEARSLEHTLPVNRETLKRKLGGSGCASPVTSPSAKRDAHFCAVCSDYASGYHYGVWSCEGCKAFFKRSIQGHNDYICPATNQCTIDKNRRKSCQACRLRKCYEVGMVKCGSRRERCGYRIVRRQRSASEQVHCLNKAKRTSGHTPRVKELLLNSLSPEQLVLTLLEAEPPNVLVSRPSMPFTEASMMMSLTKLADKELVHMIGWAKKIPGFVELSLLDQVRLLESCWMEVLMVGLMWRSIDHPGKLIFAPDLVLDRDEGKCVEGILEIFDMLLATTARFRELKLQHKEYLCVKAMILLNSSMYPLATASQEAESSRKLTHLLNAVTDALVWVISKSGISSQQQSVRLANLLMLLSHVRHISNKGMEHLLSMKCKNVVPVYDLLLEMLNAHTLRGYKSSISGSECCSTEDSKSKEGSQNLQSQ
T1 sequence (P19785 whole entry, looked up): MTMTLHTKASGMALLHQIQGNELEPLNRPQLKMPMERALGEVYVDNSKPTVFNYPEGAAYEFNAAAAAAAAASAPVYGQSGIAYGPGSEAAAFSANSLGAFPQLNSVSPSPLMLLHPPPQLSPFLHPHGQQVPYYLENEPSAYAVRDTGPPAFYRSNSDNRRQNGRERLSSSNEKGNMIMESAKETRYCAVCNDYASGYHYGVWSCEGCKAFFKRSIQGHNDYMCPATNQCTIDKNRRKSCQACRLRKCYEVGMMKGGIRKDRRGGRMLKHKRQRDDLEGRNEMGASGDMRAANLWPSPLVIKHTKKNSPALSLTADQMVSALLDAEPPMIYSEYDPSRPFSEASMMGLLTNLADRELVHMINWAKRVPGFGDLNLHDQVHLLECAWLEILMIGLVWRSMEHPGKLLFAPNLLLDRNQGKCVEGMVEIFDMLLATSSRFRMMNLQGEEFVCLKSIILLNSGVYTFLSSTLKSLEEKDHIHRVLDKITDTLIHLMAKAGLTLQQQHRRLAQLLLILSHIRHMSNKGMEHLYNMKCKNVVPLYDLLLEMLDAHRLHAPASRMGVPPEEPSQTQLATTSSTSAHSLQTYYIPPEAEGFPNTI

Experiment [2] addresses T1, Estrogen receptor (Mus musculus). Put plainly: Anti-uterotrophic effect in mice as uterine weight(mg) relative to body weight(g) at 250 ug dose. In kind it is functional. In outline: (§2)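 Immature female NMRI mice, 20 days old, groups of six to ten; compound plus standard estrone 0.4 μg in olive oil (100 μL/animal) given sc on three consecutive days. Killed 24 h after last injection; uteri fixed in Bouin solution 2 h, dried at 100 °C for 18 h, weighed. Relative weight = uterine dry weight (mg)/body weight (g) × 100; mean of 6 animals ± SD.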

For experiment [3] the target is unchanged. Put plainly: Percent inhibition of estrone-stimulated uterotrophic effect in mice at 250 ug dose. Type of experiment: functional. In a few lines: as §1
Experiment [4] has the same target. Put plainly: Uterotrophic effect in mice as uterine weight(mg) relative to body weight(g) at 2 ug dose. In kind it is functional, tissue-based. In outline: (§3)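 Uterotrophic test: 20-day-old immature female NMRI mice, six to ten per group, received compound alone in olive oil (100 μL/animal) sc on three consecutive days; controls received vehicle. After 24 h, uteri were Bouin-fixed 2 h and dried 18 h at 100 °C. Uterine dry weight (mg)/body weight (g) × 100; mean of 6 ± SD.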

Experiment [5] concerns MCF7. Put plainly: Inhibition of hormone-sensitive MCF-7 mammary tumor cell proliferation at 1*10e-7 M. Type of experiment: functional, Homo sapiens. In outline: (§4)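 MCF-7 cells were grown in modified improved MEM with 10% newborn calf serum at 37 °C and 5% CO2, plated in 96-well plates for 3 d, then given drug medium (controls 0.1% DMF). After 3 days, cells were glutaraldehyde-fixed and crystal violet-stained; T/C = test/control optical density, corrected for initial density (vinblastine 10^-7 M). 16 replicates ± SD.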

For experiment [6], the system named is MCF7. Put plainly: Inhibition of hormone-sensitive MCF-7 mammary tumor cell proliferation at 1*10e-6 M. In kind it is functional, Homo sapiens. In outline:
as §4

The target of experiment [7] is T1, Estrogen receptor (Mus musculus). Put plainly: Anti-uterotrophic effect in mice as uterine weight(mg) relative to body weight(g) at 2 ug dose. In kind it is functional. In a few lines: as §2
The subject of experiment [8] is MCF7. Put plainly: Inhibition of hormone-sensitive MCF-7 mammary tumor cell proliferation at 1*10e-5 M. Type of experiment: functional, Homo sapiens. In outline: as §4
Experiment [9] deals with T1, Estrogen receptor (Mus musculus). Put plainly: Anti-uterotrophic effect in mice as uterine weight(mg) relative to body weight(g) at 10 ug dose. Type of experiment: functional. In outline: as §2
In experiment [10] the test system is MDA-MB-231. Put plainly: Inhibition of hormone-independent MDA-MB 231 mammary tumor cell proliferation at 5*10e-6 M. Type of experiment: functional, Homo sapiens. In outline:
(§5)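 MDA-MB 231 cells were grown in McCoy 5a medium with 10% NCS and were pre-grown 3 d in microplates before drug medium was added (controls 0.1% DMF). After 2 days of incubation, wells were fixed with 1% glutaraldehyde, stained with 0.02% crystal violet, and read by optical density. T/C (%) was corrected for initial density (vinblastine 10^-7 M). 16 replicates ± SD.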

The subject of experiment [11] is MCF7. Put plainly: Inhibition of hormone-sensitive MCF-7 mammary tumor cell proliferation at 5*10e-6 M. In kind it is functional, Homo sapiens. In a few lines:
as §4

Experiment [12] has as its target T1, Estrogen receptor (Mus musculus). Put plainly: Percent inhibition of estrone-stimulated uterotrophic effect in mice at 2 ug dose. In kind it is functional. In outline:
as §1

In experiment [13] the test system is MDA-MB-231. Put plainly: Inhibition of hormone-independent MDA-MB 231 mammary tumor cell proliferation at 1*10e-6 M. Type of experiment: functional, Homo sapiens. In outline:
as §5

In experiment [14] the target is Estrogen receptor (Bos taurus) (UniProt Q9XSB5+P49884). Put plainly: Relative binding affinity for calf uterine estrogen receptor compared to 17-beta-estradiol (E2). In kind it is protein assay. In a few lines:
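Competitive binding in calf uterine cytosol (final protein 3 mg/mL) in Tris-EDTA-NaN3 buffer, pH 7.5. 5 nM [3H]17β-estradiol plus competitor at 10^-9 to 10^-5 M, 18 h at 4 °C. Free ligand removed with dextran-coated charcoal (90 min, 4 °C). Nonspecific binding from 4 μM estradiol. RBA = ratio of estradiol to test molar concentrations giving 50% displacement × 100.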

The target in experiment [15] is T1, Estrogen receptor (Mus musculus). Put plainly: Anti-uterotrophic effect in mice as uterine weight(mg) relative to body weight(g) at 50 ug dose. In kind it is functional. In a few lines: as §2
Experiment [16] shares this target. Put plainly: Uterotrophic effect in mice as uterine weight(mg) relative to body weight(g) at 10 ug dose. In kind it is functional, tissue-based. In outline: as §3
Experiment [17] deals with MDA-MB-231. Put plainly: Inhibition of hormone-independent MDA-MB 231 mammary tumor cell proliferation at 1*10e-7 M. Type of experiment: functional, Homo sapiens. In outline:
as §5

The subject of experiment [18] is MDA-MB-231. Put plainly: Inhibition of hormone-independent MDA-MB 231 mammary tumor cell proliferation at 1*10e-5 M. In kind it is functional, Homo sapiens. In outline:
as §5

Experiment [19] concerns the target T1, Estrogen receptor (Mus musculus). Put plainly: Percent inhibition of estrone-stimulated uterotrophic effect in mice at 50 ug dose. In kind it is functional. In a few lines: as §1
For experiment [20] the target is unchanged. Put plainly: Uterotrophic effect in mice as uterine weight(mg) relative to body weight(g) at 250 ug dose. In kind it is functional, tissue-based. In outline: as §3
The target is the same in experiment [21]. Put plainly: Uterotrophic effect in mice as uterine weight(mg) relative to body weight(g) at 50 ug dose. In kind it is functional, tissue-based. In a few lines: as §3

As usually defined, the inhibition is the change of the read-out against control, counted positive when it falls. Broadly, the T/C is the ratio of treated to control.

The structures appear in SMILES notation.

`CC(=O)Oc1ccc2c(c1)CC(C)n1c-2c(C=O)c2ccc(OC(C)=O)cc21` (stereo not drawn): the inhibition is 14% in experiment [1], 38% in experiment [3], 20% in experiment [12] and 30% in [19]. Further, the Relative uterus weight in experiment [2] was found to be 39.7; in experiment [4] it was 19.6; in [7], 45.3; in [9], 48.5; in [15], 42.6; in experiment [16] it was 18.2. For the same molecule, the Relative uterus weight came out at 19.9 in experiment [20] and 18.2 in experiment [21]. Also, the T/C is recorded as 97% with MCF7 [5]; 106% in the experiment with MCF7 [6]; 1% in the experiment with MCF7 [8]; 79% in the experiment on MDA-MB-231 [10]; 36% in the experiment on MCF7 [11]; 112% in the experiment on MDA-MB-231 [13]. Further, the values for the T/C with MDA-MB-231 [17] and in the experiment on MDA-MB-231 [18] were 109% and 45%, respectively. In experiment [14], this molecule registered a relative binding affinity (RBA) of 1.7.

With `CCC1Cc2cc(OC(C)=O)ccc2-c2c(C=O)c3cc(OC(C)=O)ccc3n21` (stereo not drawn), the inhibition was determined as 22% in experiment [1], 80% in experiment [3], 25% in experiment [12] and 74% in experiment [19]. For the same molecule, the Relative uterus weight came to 24.6 in experiment [2]; 18.2 in experiment [4]; 45.3 in experiment [7]; 46.1 in [9]; 27 in experiment [15]; 17.2 in experiment [16]. Besides, the Relative uterus weight in experiment [20] is 41.8; in [21], 20.5. In addition, the T/C was found to be 85% in the experiment on MCF7 [5]; 91% in the experiment on MCF7 [6]; 12% in the experiment with MCF7 [8]; 86% in the experiment with MDA-MB-231 [10]; 43% in the experiment on MCF7 [11]; 111% with MDA-MB-231 [13]. Further, the T/C with MDA-MB-231 [17] is recorded as 106%; with MDA-MB-231 [18], 52%. For the same molecule, the relative binding affinity (RBA) in experiment [14] stood at 3.3.

Regarding `CCC1Cc2cc(OC(C)=O)ccc2-c2c(C=O)c3ccc(OC(C)=O)cc3n21` (stereo not drawn), the inhibition came out at 14% in experiment [1], 38% in experiment [3], 17% in [12] and 27% in experiment [19]. Also, the Relative uterus weight in experiment [2] came to 40.2; in [4], 15.9; in [7] it was 47.9; in experiment [9] it was 49; in experiment [15], 44.2; in experiment [16], 17.7. Moreover, the Relative uterus weight in experiment [20] was 22.8; in experiment [21], 18.2. Also, the T/C was found to be 89% with MCF7 [5]; 83% in the experiment on MCF7 [6]; 0% with MCF7 [8]; 34% in the experiment on MDA-MB-231 [10]; 2% in the experiment with MCF7 [11]; 92% in the experiment with MDA-MB-231 [13]. The T/C is listed as 101% with MDA-MB-231 [17] and 10% with MDA-MB-231 [18]. Also, in experiment [14], the relative binding affinity (RBA) is 1.3.
